Neddyl block: inhibitors of human cullin neddylation | calls only at 25 µM | hit rate 0.58% among 360,000 | AID 651699 | P61081+Q13564 | TR-FRET cullin neddylation, biochemical; in the data active = inhibition above about 36%
KLK7 zymogen act: proKLK7 (human) activation, primary screen | P49862 | purified proKLK7, EDANS-DABCYL substrate fluorescence; 100% is mature enzyme control, 0% vehicle | activation, % at 7 µM | hit rate 0.9% among 370,000 | AID 652039;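 active = activation above the mean of all tested compounds plus 3 SD, computed per campaign excluding outliers beyond control limits, cut at about 13% in these data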
Target sequence (P49862 whole entry, looked up): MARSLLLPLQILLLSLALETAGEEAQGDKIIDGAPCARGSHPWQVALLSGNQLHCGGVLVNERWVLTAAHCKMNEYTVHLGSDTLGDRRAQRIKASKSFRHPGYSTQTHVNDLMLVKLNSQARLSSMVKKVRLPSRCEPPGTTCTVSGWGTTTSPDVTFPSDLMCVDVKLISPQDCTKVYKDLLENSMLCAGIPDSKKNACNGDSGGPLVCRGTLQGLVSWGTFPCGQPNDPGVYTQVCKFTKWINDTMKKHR
DDE Tn6 FP inh: disrupts Tn6 cyclic peptide binding to fibrin D-Dimer-E complex; Fibrin DD(E) TRITC-Tn6 fluorescence polarization displacement; hit rate 0.21% among 370,000; inhibition, % at 8.3 µM; P02675;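 active = inhibition above a per-campaign cutoff: mean of compounds within control limits plus 3 SD, cut at about 15% in these data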;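 also: 0% = median of all compound wells on the plate and 100% = blocking peptide control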
Tn7 DDE FP: DD(E)-Tn7 binding inhibition, primary FP screen; P02675; FP displacement of FITC-Tn7 peptide from fibrin DD(E); 0% = median of compound wells per plate; inhibition, % at 8.3 µM; hit rate 0.13% among 370,000;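 active = inhibition above the mean of compounds falling within the control limits plus 3 SD of them, cut at about 14% in these data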;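 also: 0% = plate median of compound wells and 100% = 10 µM Aha-Tn7 peptide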
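Assay system: Fibrin-DD(E) protein isolated from polymerized human fibrin clots; read-out basis: percent inhibition; medium: Tris/NaCl/CaCl2 buffer, pH 7.8; signal: FP measurement; incubation: 10 min plus 3 h, room temperature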
SKN-1 block: inhibitors of C. elegans SKN-1; hit rate 0.49% among 360,000; AID 624304; inhibition, % at 21.8 µM; C. elegans VP596 Pgst-4::GFP/RFP ratio, acrylamide-induced, 24 h;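 active = interference check ratio from 0.5 to 1.5 plus GFP to RFP signal ratio inhibition reaching or exceeding a fixed threshold, cut at about 30% in these data, passing the limit was not always enough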
MT1-MMP act inh: MT1-MMP (human) activation inhibition | GFP/RFP ratio change, % at 20 µM | AID 651647 | HT1080 RFP-PRO-GFP cells, GFP/RFP ratio fluorescence, overnight; percent of plate control window, DMSO zero | hit rate 0.061% among 360,000;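 active = GFP/RFP ratio change of at least 30% with cell ATP level not reduced by more than half and red fluorescence within 50% of control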
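Assay system: HT1080 RFP-PRO-GFP cells. Benchmarks: DMSO vehicle wells and RFP-L50D-GFP reporter cell wells. Times: overnight cell settling, then overnight compound exposure, 37 °C, 5% CO2. Compound: 20 µM single dose, 1% DMSO. Read-out basis: GFP/RFP fluorescence ratio.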
An asterisk follows results filed as active; i = inactive; . = no result given; + = active, no number. In the library only some 2.2% were active in any assay of this set; here they are far more common.

SMILES	Neddyl block	KLK7 zymogen act	DDE Tn6 FP inh	Tn7 DDE FP	SKN-1 block	MT1-MMP act inh
CCN1CCN(CC(O)COc2ccc3c(C)cc(=O)oc3c2)CC1 (stereo unspecified)	.	-3.1	-3.8	-0.6	-3.6	5.8
Cn1ncc(C#N)c1/N=C/N1CCCC1	i	0.4	-2.9	0.3	42.4*	1.2
Cc1cc(C)c2cc(C#N)c(N3CCCC3)nc2c1	i	7.3	5.3	5.4	48.2*	-2.6
Cc1[nH]c2ccccc2c1N=Nc1ccc(F)cc1	i	1.3	-2.3	2.8	87.4*	-2.2
O=C(Nc1ccc2c(c1)CCC2)c1cnc(Cl)c(Cl)c1	i	-0.7	7.3	3.7	-9.7	-6.1
CC(=O)Nc1ccc(S(=O)(=O)Nc2nc3ccccc3nc2Nc2cccc(O)c2)cc1	+	0.4	1.9	11.1	8.3	1.2
Cc1ccc(N(CC(=O)N/N=C/c2ccc(OCC(N)=O)cc2)S(C)(=O)=O)cc1Cl	i	-0.7	-1.3	7.9	-17.2	-1.8
Fc1ccc(CSc2nnc(-c3ccco3)o2)cc1	i	0.4	-0.4	2.5	71.4*	0.9
COC(=O)C1=C(N)Oc2cc(C)n(CC3CCCO3)c(=O)c2C1c1ccc(Cl)c(Cl)c1 (stereo unspecified)	i	0.9	-4.4	-13.5	32.6*	3.4
COc1ccc(-n2c(COc3ccc4c(c3)OCO4)nnc2SCC(=O)O)cc1	i	0.0	-0.3	2.9	14.8	1.2
Cc1c(C)n(CC(O)CNc2ccccc2)c2ccccc12 (stereo unspecified)	i	0.1	-1.1	0.9	4.1	-1.3
OC(CN1CCN(C(c2ccccc2)c2ccccc2)CC1)c1ccccc1 (stereo unspecified)	i	.	.	.	39.5*	0.2
Cc1csc(NC(=O)c2cc(=O)[nH]c3ccc(S(=O)(=O)N4CCOCC4)cc23)n1	+	2.2	6.4	2.5	-7.3	-0.4
COCc1cc(C)nc2sc(C(=O)Nc3ccccc3C)c(N)c12	+	3.5	-4.9	-1.6	20.6	-4.8
COc1cccc2c1OCC(C(=O)Nc1nccs1)=C2	i	2.1	-3.4	-7.0	2.4	-4.3
CCNC(=O)COC(=O)C1C(C(=O)OCC)=C(C)NC(C)=C1C(=O)OCC	i	1.1	-0.9	0.6	6.8	-2.2
N/C(=N\OC(=O)c1ccc(Cl)c(Cl)c1)c1cccnc1	i	0.2	0.2	-5.3	51.5*	5.3
O=C(NC1CCCCCC1)C1CCN(S(=O)(=O)c2ccccc2)CC1	i	0.6	-2.8	2.2	-1.7	-1.3
COc1cccc(NC(=O)c2cc(-c3ccco3)nc3ccccc23)c1	+	-8.2	-1.3	-0.9	-4.5	-1.8
CC(c1ccccc1)N1C(=O)c2cccnc2C1=O (stereo unspecified)	i	-0.3	-11.8	0.0	38.6*	2.7
Clc1nssc1=Nc1ccc(Br)cc1	i	-0.1	9.7	4.8	94.2*	0.9
COCc1cc(C)nc2sc(C(=O)OC)c(N)c12	+	2.3	3.4	1.4	-0.3	2.5
Cc1cc2oc(=O)cc(CN3CCC(C)CC3)c2cc1Cl	i	-0.1	-2.1	8.1	5.9	-2.8
Cc1cc(C)cc(Cn2c3ccc(NC(=O)NCc4ccccc4)cc3c(=O)n2C)c1	.	-1.9	3.3	-5.8	3.4	13.2
O=C(N/N=C/c1ccccc1O)C1CC(=O)N(c2ccc(Cl)cc2)C1 (stereo unspecified)	+	-40.4	9.9	2.4	5.4	1.8
SMILES	Neddyl block	KLK7 zymogen act	DDE Tn6 FP inh	Tn7 DDE FP	SKN-1 block	MT1-MMP act inh
COc1ccc(-c2nc3c4ccccc4ccn3c2CN2CCCCC2)cc1	i	0.0	6.5	-0.3	2.0	-6.3
CSc1nnc(-c2cccc(NC(=O)c3ccccc3)c2)n1C	i	-0.7	-1.3	1.1	-6.3	-1.3
OCC1(Cc2ccccc2)CCN(Cc2cnn(-c3ccccc3F)c2)CC1	i	0.4	-5.7	7.1	-4.9	1.1
CN(C)C(CNC(=O)Nc1cccc(Cl)c1)c1cccnc1 (stereo unspecified)	i	0.0	1.5	-9.3	-11.9	2.0
Fc1cccc(/C=N/Nc2ncnc3nc[nH]c23)c1	i	-0.3	2.7	2.5	-15.2	1.3
Cc1ccc(NC(=O)c2cc(CC(C)C)nc3ccccc23)cc1	i	0.5	4.1	-2.5	-16.2	-10.0
Cc1ccc(CSc2nnc(-c3ccco3)o2)cc1	i	0.1	-1.2	-2.5	82.3*	9.4
O=C(Nc1nc(-c2ccc(F)c(F)c2)cs1)c1ccc(OCC2CCCO2)cc1 (stereo unspecified)	i	-0.1	-3.5	-3.1	-0.4	-13.0
